Values after ≈ are worked out from the molar mass of the structure shown. Active and inactive are the calls of the source. The calls are words filed in the database; no cut-off is given here.
How the values were obtained:
Type in all cases: functional
UISO-SQC1 = assay: (§1) Cytotoxicity against human UISO-SQC1 cells after 72 hrs
Method in brief: (§2)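 Cells kept in RPMI with 10% FBS at 37 °C, 5% CO2, humidified. Log-phase cells exposed in triplicate to 1.0-100 µg/mL for 72 h at 37 °C. Cell density read by protein analysis. ED50 (dose giving 50% inhibition of control growth) estimated from semilog plot of concentration (µg/mL) versus percent viable cells.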

HCT-15 = assay: Cytotoxicity against human HCT15 cells after 72 hrs; settings: for EC50: HCT-15, 72 h, read-out: ED50 (the source's name); method in brief: as §2
OVCAR-5 = assay: Cytotoxicity against human OVCAR5 cells after 72 hrs; settings: OVCAR-5, 72 h, read-out: ED50 (the source's name); method in brief: as §2
[1] = as §1; settings: UISO-SQC1, 72 h, read-out: ED50 (the source's name); method in brief: as §2

CCCCCCCCCCCC(=O)O[C@H]1[C@H](O[C@@H]2[C@@H](O)[C@H]3OC(=O)CCCCCCCCCC(CCCCC)O[C@@H]4O[C@H](C)[C@@H](O)[C@H](O)[C@H]4OC3O[C@H]2C)O[C@@H](C)[C@H](O[C@@H]2O[C@@H](C)[C@H](OC(C)=O)[C@@H](O)[C@H]2O[C@@H]2O[C@H](CO)[C@@H](O)[C@H](O)[C@H]2O)[C@H]1O (stereo not given in full) [MURUCIN 1]
Activity (UISO-SQC1): inactive
Activity (HCT-15): inactive
EC50 (OVCAR-5): 5 mg/L (≈ 4.08 µM)

CCCCCCCCCCCC(=O)O[C@H]1[C@H](O[C@@H]2[C@@H](O)[C@H]3OC(=O)CCCCCCCCCC(CCCCC)O[C@@H]4O[C@H](C)[C@@H](O)[C@H](O)[C@H]4OC3O[C@H]2C)O[C@@H](C)[C@H](O[C@@H]2O[C@@H](C)[C@H](OC(=O)CC)[C@@H](O)[C@H]2O[C@@H]2O[C@H](CO)[C@@H](O)[C@H](O)[C@H]2O)[C@H]1O (stereo not given in full) [MURUCIN 2]
EC50 [1]: > 20 mg/L
EC50 (HCT-15): > 20 mg/L
EC50 (OVCAR-5): > 20 mg/L

CCCCCCCCCCCC(=O)O[C@H]1[C@H](O[C@@H]2[C@@H](O)[C@H]3OC(=O)CCCCCCCCCC(CCCCC)O[C@@H]4O[C@H](C)[C@@H](O)[C@H](O)[C@H]4OC3O[C@H]2C)O[C@@H](C)[C@H](O[C@@H]2O[C@@H](C)[C@H](OC(=O)CCC)[C@@H](O)[C@H]2O[C@@H]2O[C@H](CO)[C@@H](O)[C@H](O)[C@H]2O)[C@H]1O (stereo not given in full) [MURUCIN 3]
EC50 [1]: > 20 mg/L
EC50 (HCT-15): > 20 mg/L
EC50 (OVCAR-5): > 20 mg/L

CCCCCCCCCCCC(=O)O[C@H]1[C@H](O[C@@H]2[C@@H](O)[C@H]3OC(=O)CCCCCCCCCC(CCCCC)O[C@@H]4O[C@H](C)[C@@H](O)[C@H](O)[C@H]4OC3O[C@H]2C)O[C@@H](C)[C@H](O[C@@H]2O[C@@H](C)[C@H](OC(=O)C(C)CC)[C@@H](O)[C@H]2O[C@@H]2O[C@H](CO)[C@@H](O)[C@H](O)[C@H]2O)[C@H]1O (stereo not given in full) [MURUCIN 4]
EC50 [1]: > 20 mg/L
EC50 (HCT-15): > 20 mg/L
EC50 (OVCAR-5): > 20 mg/L

CCCCCCCCCCCC(=O)O[C@H]1[C@H](O[C@@H]2[C@@H](O)[C@H]3OC(=O)CCCCCCCCCC(CCCCC)O[C@@H]4O[C@H](C)[C@@H](O)[C@H](O)[C@H]4OC3O[C@H]2C)O[C@@H](C)[C@H](O[C@@H]2O[C@@H](C)[C@H](OC(=O)C(C)C(C)O)[C@@H](O)[C@H]2O[C@@H]2O[C@H](CO)[C@@H](O)[C@H](O)[C@H]2O)[C@H]1O (stereo not given in full) [MURUCIN 5]
EC50 [1]: > 20 mg/L
EC50 (HCT-15): > 20 mg/L
EC50 (OVCAR-5): > 20 mg/L
